Test results from ChEMBL document CHEMBL4002590, “Design and Synthesis of a Pan-Janus Kinase Inhibitor Clinical Candidate (PF-06263276) Suitable for Inhaled and Topical Delivery for the Treatment of Inflammatory Diseases of the Lungs and Skin” (J Med Chem, 2017).
Values after ≈ are worked out from the molar mass of the structure shown.

Tests used:
[1] = biological target: Non-receptor tyrosine-protein kinase TYK2 (Homo sapiens, UniProt P29597); experiment: Inhibition of Tyk2 (unknown origin) using peptide substrate preincubated for 60 mins followed by substrate addition and measured after 60 mins by microfluidic assay
Sequence of Non-receptor tyrosine-protein kinase TYK2 (P29597 whole entry): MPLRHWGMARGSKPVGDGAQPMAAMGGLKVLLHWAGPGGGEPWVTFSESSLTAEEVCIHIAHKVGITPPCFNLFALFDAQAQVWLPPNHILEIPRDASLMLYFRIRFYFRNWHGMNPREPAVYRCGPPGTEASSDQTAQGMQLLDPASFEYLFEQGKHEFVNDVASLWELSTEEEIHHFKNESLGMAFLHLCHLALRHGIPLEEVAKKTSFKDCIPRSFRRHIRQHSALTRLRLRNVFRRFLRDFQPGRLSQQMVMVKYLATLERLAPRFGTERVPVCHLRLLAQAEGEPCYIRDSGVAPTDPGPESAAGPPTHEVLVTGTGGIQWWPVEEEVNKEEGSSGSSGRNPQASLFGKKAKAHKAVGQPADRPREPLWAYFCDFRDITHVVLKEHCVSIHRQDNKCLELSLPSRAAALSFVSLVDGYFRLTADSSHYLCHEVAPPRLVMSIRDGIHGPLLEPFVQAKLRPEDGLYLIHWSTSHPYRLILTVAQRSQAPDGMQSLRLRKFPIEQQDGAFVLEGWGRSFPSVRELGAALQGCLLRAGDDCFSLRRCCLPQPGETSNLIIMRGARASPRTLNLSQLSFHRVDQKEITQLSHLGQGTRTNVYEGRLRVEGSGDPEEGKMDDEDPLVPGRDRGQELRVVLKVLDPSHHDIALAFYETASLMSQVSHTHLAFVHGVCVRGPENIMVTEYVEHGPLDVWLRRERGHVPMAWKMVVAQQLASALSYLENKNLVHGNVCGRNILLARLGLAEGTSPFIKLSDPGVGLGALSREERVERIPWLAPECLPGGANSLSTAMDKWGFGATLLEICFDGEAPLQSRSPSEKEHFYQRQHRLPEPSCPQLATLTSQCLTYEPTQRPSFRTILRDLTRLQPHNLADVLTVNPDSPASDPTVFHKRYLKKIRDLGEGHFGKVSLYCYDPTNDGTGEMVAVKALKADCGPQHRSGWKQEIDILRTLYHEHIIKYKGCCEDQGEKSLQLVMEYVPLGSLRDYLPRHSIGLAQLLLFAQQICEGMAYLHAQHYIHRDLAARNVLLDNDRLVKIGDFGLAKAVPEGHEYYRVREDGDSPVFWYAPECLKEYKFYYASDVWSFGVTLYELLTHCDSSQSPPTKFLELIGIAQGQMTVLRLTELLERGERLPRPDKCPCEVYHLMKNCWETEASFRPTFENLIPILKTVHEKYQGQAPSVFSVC
Method in brief: (§1)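 Caliper microfluidic assay of peptide-substrate phosphorylation by the relevant JAK enzyme, run at 1 mM ATP; IC50 values are geometric means of at least three determinations.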

Liver = experiment: Metabolic stability in human liver microsomes assessed per mg protein; assay type: ADME, microsome
Method in brief: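 Metabolic stability measured as turnover in human liver microsomes.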

[2] = biological target: T1, Tyrosine-protein kinase JAK3 (Homo sapiens, UniProt P52333); experiment: Inhibition of GST tagged human recombinant JAK3 catalytic domain expressed in baculovirus using peptide substrate preincubated for 60 mins followed by substrate addition and measured after 60 mins by microfluidic assay; method in brief: as §1
T1 sequence (P52333 whole entry): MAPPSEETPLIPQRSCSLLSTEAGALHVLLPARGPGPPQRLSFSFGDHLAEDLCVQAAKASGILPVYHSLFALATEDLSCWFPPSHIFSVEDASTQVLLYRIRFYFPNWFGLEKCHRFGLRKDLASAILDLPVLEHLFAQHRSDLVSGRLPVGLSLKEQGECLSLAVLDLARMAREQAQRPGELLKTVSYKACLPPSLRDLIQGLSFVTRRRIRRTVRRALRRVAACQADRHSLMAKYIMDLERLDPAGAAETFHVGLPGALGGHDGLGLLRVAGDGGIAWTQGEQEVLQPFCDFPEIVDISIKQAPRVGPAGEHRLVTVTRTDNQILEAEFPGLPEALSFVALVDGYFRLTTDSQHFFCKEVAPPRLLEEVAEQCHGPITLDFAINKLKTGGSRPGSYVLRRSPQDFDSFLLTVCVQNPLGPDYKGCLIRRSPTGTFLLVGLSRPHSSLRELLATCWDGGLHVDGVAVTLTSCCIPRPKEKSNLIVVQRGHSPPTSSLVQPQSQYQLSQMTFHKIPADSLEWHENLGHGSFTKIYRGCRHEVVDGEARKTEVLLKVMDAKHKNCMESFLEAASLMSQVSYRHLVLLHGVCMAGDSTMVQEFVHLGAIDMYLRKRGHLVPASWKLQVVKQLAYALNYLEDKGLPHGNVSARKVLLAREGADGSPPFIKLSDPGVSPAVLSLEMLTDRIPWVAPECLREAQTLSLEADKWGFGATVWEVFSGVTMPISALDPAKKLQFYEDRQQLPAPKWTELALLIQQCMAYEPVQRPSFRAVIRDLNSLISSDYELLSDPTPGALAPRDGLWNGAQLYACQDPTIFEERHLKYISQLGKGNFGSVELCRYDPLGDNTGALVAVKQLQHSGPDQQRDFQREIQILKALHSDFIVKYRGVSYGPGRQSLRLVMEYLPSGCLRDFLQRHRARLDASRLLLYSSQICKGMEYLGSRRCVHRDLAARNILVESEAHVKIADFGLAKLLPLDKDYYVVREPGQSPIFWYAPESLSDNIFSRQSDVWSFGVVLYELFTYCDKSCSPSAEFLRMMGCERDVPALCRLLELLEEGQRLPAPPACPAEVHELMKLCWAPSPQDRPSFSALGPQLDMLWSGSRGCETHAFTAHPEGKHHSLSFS

[3] = Thermodynamic solubility of the compound in pH 7.4 water buffer using crystalline solid sample; assay type: physicochemical; details: read-out: Therm_solubility
Method in brief: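 Thermodynamic solubility measured from crystalline solid in water buffered at pH 7.4.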

[4] = Drug metabolism in human liver microsomes assessed as UGT-mediated compound glucuronidation per mg protein in presence of microsomal activator Brij58 and cofactor UDPGA; assay type: ADME
Method in brief: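 Human liver microsomes supplemented with the activator Brij58 and cofactor UDPGA, NADPH omitted, to measure phase II glucuronidation turnover.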

[5] = biological target: T2, Tyrosine-protein kinase JAK2 (Homo sapiens, UniProt O60674); experiment: Inhibition of JAK2 homodimer in human whole blood assessed as inhibition of GM-CSF induced STAT5 phosphorylation preincubated for 45 mins followed by GM-CSF addition and measured after 20 mins by flow cytometric analysis
T2 sequence (O60674 whole entry): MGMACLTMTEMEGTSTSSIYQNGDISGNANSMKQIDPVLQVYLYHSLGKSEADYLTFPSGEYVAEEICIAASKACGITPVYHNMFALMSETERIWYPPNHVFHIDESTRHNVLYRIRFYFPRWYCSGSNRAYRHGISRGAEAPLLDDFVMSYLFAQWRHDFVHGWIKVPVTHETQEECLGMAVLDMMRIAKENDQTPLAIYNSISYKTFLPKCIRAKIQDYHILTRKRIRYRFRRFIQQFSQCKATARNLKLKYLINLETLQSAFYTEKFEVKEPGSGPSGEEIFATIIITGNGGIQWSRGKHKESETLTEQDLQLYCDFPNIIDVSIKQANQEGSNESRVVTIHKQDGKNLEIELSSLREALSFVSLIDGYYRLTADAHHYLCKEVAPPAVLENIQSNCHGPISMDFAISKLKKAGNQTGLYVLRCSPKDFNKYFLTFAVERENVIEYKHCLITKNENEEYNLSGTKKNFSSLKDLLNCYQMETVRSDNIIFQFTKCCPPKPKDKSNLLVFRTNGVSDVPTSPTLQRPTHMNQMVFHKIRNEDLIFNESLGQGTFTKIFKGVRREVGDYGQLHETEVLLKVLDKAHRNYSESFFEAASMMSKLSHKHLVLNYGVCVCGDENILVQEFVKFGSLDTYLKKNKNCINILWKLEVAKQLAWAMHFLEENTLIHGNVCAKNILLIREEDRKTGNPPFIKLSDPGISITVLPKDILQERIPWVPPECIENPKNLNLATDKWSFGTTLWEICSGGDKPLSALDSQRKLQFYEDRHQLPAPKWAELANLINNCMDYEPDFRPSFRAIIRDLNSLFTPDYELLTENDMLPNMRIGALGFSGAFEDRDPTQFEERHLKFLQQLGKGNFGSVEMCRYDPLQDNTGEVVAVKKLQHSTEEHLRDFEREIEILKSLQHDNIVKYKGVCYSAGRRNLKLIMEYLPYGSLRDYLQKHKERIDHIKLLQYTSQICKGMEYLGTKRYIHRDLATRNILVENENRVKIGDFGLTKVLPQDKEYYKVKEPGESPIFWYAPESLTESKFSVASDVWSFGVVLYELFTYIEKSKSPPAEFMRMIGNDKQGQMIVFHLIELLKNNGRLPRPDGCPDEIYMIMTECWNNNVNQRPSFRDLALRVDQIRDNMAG

Rattus norvegicus [6] = experiment: Intrinsic clearance in rat at 0.5 mg/kg, iv; assay type: ADME, organism-based; details: in vivo
[7] = Volume of distribution at steady state in dog at 0.1 mg/kg, iv administered as 30 mins infusion; assay type: ADME, organism-based, Canis lupus familiaris; details: in vivo, read-out: Vdss
[8] = Terminal half life in dog at 0.1 mg/kg, iv administered as 30 mins infusion; assay type: ADME, organism-based, Canis lupus familiaris; details: in vivo, read-out: beta t1/2 (converted)
[9] = Plasma protein binding in rat at 0.5 mg/kg, iv; assay type: ADME, organism-based; details: read-out: PPB
Mus musculus [10] = experiment: In vivo inhibition of JAK1/JAK2 in […] dosed Balb/c mouse assessed as inhibition of IL-6 induced STAT3 phosphorylation in lungs pretreated for 15 mins followed by IL-6 stimulation measured after 30 mins by ELISA; assay type: functional
Method in brief: (§2)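 Intratracheal dosing in mouse, then IL-6 given i.t.; phosphorylated STAT3 quantified in lung. Percent inhibition ± 95% CI from the difference in geometric means between vehicle/IL-6 and vehicle/saline groups; N = 6.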

Mus musculus [11] = experiment: In vivo inhibition of JAK1/JAK2 in Balb/c mouse assessed as inhibition of IL-6 induced STAT3 phosphorylation in lungs at 10 ug, it pretreated for 15 mins followed by IL-6 stimulation measured after 30 mins by ELISA relative to control; assay type: functional; method in brief: as §2
Mus musculus [12] = experiment: In vivo inhibition of JAK2 homodimer in Balb/c mouse assessed as inhibition of GM-CSF induced STAT5 phosphorylation in blood at 100 ug, it for 12 consecutive days; assay type: functional
Method in brief: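 After i.t. dosing in mouse, GM-CSF-induced phosphorylated STAT5 measured in blood; percent inhibition ± 95% CI from geometric means versus vehicle groups; N = 3.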

[13] = biological target: 5-hydroxytryptamine receptor 7 (Homo sapiens) (UniProt P34969); experiment: Antagonist activity at recombinant human 5-HT7 receptor expressed in CHO cells assessed as inhibition of serotonin-induced cAMP accumulation at 10 uM after 30 mins by HTRF method relative to control; assay type: functional, cell-based
Sequence of 5-hydroxytryptamine receptor 7 (Homo sapiens) (P34969 whole entry): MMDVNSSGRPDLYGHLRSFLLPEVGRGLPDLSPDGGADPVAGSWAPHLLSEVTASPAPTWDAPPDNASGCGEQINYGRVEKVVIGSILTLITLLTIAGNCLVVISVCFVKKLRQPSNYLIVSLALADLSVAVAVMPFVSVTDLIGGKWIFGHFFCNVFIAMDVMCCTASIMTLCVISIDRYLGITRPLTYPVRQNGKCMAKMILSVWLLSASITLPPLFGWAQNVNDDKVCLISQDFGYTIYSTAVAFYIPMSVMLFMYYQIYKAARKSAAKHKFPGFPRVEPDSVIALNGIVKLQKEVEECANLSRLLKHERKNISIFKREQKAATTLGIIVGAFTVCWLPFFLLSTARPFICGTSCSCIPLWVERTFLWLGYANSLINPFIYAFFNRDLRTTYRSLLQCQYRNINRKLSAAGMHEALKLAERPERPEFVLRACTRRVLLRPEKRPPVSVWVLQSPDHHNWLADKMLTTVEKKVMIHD

[14] = biological target: Alpha-2B adrenergic receptor (Homo sapiens) (UniProt P18089); experiment: Antagonist activity at recombinant human alpha 2B adrenergic receptor expressed in HEK293 cells assessed as inhibition of dexmedetomidine-induced cAMP accumulation at 10 uM after 30 mins by HTRF method; assay type: functional, cell-based
Sequence of Alpha-2B adrenergic receptor (Homo sapiens) (P18089 whole entry): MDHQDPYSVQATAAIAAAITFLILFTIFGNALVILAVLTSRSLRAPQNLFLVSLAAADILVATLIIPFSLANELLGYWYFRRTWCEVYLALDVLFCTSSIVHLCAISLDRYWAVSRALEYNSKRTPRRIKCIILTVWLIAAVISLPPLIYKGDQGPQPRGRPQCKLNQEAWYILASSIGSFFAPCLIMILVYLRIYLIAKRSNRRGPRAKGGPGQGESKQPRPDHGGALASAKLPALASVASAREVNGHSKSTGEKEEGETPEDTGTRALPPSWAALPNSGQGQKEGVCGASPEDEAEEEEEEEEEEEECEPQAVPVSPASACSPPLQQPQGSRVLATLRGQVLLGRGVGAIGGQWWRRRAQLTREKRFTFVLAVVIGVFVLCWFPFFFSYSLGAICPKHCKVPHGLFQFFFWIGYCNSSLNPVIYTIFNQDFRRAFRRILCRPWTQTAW

Rattus norvegicus [15] = experiment: Toxicity in iv dosed rat for 7 days; assay type: organism-based; details: in vivo, 168 h
Method in brief: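 Exploratory 7-day intravenous toxicology studies in rat and dog; margins expressed over total plasma AUC relative to projected exposure at a 200 μg human lung dose.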

[16] = Chemical stability at room temperature up to 6 weeks; assay type: physicochemical; details: 1008 h
Method in brief: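 Crystalline solid stored at room temperature and at 40 °C/75% relative humidity for up to 6 weeks; chemical stability assessed.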

Janus Kinase (JAK) = Janus Kinase (JAK) (Homo sapiens, UniProt P52333+P23458+O60674+P29597)
[17] = biological target: T2, Tyrosine-protein kinase JAK2

SMILES: CCc1cc(O)c(F)cc1-c1ccc2c(-c3nc4c([nH]3)CCN(C(=O)c3cnc(N5CCCCC5)cn3)C4)n[nH]c2c1
- IC50 [1]: 29.7 nM
- Stability (Liver): 101 µL/min
- IC50 [2]: 59.9 nM
- solubility thermodynamic [3]: 0.5 µM (≈ 0.283 µg/mL)
- Drug metabolism [4]: 129 µL/min
- IC50 [5]: 5200 nM
- CL (Rattus norvegicus [6]): 48 mL/min/kg
- Vd [7]: 1 L/kg
- half-life [8]: 2 h
- fraction unbound [9]: ≤ 0.001
- ED50 (Mus musculus [10]): 3 µg
- inhibition (Mus musculus [10]): Dose-dependent effect
- inhibition (INH) (Mus musculus [11]): 100%
- inhibition (INH) (Mus musculus [12]): <50%
- inhibition [13]: > 50%
- inhibition [14]: > 50%
- Activity (Rattus norvegicus [15]): Non-Toxic
- Stability [16]: Stable
- T1/2 (Janus Kinase (JAK)): > 6 h
- fIC50 [17]: 5.2 nM
